Hits are enriched below; roughly 3.5% of the tested compounds scored in any of these assays.
RGS4 inh: human RGS4 inhibition; HEK293 M3R/RGS4 inducible, Fluo-4 calcium flux; active compounds read high; triggered by carbachol at its EC20; 310,000 tested, 0.45% active; B-score at 10 µM; AID 463165; P49798;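 active means B-score, a plate-corrected calcium signal, over three deviations above library mean, with baseline fluorescence within five deviations of library mean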;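 further: RGS4 expression induced by doxycycline in cells with stable M3 receptor; B-score is computed from the integrated fluorescence ratio over baseline after carbachol; higher B-score means a larger calcium signal and so more RGS4 inhibition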
Target sequence (P49798 whole entry, looked up): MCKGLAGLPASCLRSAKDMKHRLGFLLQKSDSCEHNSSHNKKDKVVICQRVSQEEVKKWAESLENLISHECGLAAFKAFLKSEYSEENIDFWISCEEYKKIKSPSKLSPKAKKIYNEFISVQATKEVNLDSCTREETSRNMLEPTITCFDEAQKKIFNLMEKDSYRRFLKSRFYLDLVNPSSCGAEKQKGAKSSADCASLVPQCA
MrgX1 ag: human MrgX1 receptor agonism, primary screen | Q96LB2 | MrgX1-HEK293 cells, Fluo-4 calcium fluorescence, agonist mode; active compounds read high | B-score at 10 µM | 310,000 tested, 0.44% active | AID 588627;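 active means calcium response B-score plate-corrected fluorescence ratio at least 3 library SD, with starting fluorescence B-score inside 5 SD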
Target sequence (Q96LB2 whole entry, looked up): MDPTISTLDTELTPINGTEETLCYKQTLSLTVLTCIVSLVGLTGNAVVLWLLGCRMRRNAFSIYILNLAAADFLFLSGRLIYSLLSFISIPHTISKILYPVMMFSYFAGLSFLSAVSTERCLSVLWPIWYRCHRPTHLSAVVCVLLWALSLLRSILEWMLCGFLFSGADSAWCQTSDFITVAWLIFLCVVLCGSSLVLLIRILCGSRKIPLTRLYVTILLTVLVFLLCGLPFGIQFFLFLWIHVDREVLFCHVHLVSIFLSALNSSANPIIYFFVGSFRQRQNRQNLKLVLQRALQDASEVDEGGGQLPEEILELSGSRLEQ
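Test system: Stable human MrgX1 HEK293 cell line | Schedule: Overnight plating before 1 h dye loading | Read-out basis: Baseline-normalised fluorescence change ratio, B-scored | Detection: Kinetic calcium dye fluorescence, Fluo-4 NW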
RGS4 pot: RGS4 potentiation or activation; HEK293 M3R/inducible RGS4, carbachol calcium flux Fluo4; active compounds read low; B-score at 10 µM; 310,000 tested, 0.92% active;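 active means B-score of the integrated calcium signal more than 4 SD below the library mean, with starting fluorescence not abnormally high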;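 further: negative B-score means reduced calcium response which marks RGS4 activation or potentiation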
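Assay system: HEK293 FlpIn-TREx cells, stable M3R, doxycycline-inducible RGS4 / Probe or stimulus: carbachol, ECmax concentration / Times: overnight RGS4 induction, 30 min dye load 37 °C, 20 min compound RT / Signal: kinetic calcium fluorescence imaging with Fluo4-AM dye, 2 µM / Measure: Agonist-evoked peak-minus-minimum fluorescence over baseline, integrated ratio, B score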
MrgX1 PAM: human MrgX1 positive allosteric modulation, primary screen | 310,000 tested, 0.63% active | MrgX1-HEK293, Fluo-4 calcium flux, FDSS; active compounds read high | B-score at 10 µM;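 active means plate-corrected calcium response at least 3 library SD above typical, normal starting fluorescence, not activating the receptor alone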;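 further: compound read alongside a low EC10 to EC30 dose of BAM8-22 agonist; peak minus trough fluorescence over baseline measured at the second addition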
MrgX1 antagonist: antagonists of human MrgX1 receptor; AID 588676; MRGX1-HEK293 calcium flux, Fluo-4, BAM8-22 antagonism; active compounds read low; Q96LB2; B-score at 10 µM; 310,000 tested, 1.3% active;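 active means calcium-response B-score plate-corrected more than 3 library SD below zero, starting fluorescence within 5 deviations, no agonist response on first addition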;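 further: peak minus trough fluorescence over baseline after final BAM8-22 challenge near maximal dose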
MrgX1 ag confirm: confirmation of human MrgX1 receptor agonists | 600 tested, 78% active | AID 602412 | MrgX1-HEK293, Fluo-4 calcium fluorescence, FDSS | shares compounds with MrgX1 ag | activation, % at 10 µM;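 active means calcium signal rise, corrected for plate position, at least 3 library SD high, with starting brightness within 5 such deviations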
HEK293 Ca flux: counter-screen for MrgX1 antagonists: effect in parental HEK293 cells; 4,000 tested, 2% active; fluorescence ratio F(max-min)/F0 at 10 µM; shares compounds with MrgX1 antagonist; Fluo-4 calcium fluorescence, FDSS; AID 624111;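 active means duplicate-averaged calcium fluorescence ratio at least three times the standard deviation of buffer wells, a nonspecific response in parental cells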
HEK293 Ca counter: counter-screen for MrgX1 allosteric activators: effect in parental HEK293 cells; shares compounds with MrgX1 antagonist; parental HEK293 calcium flux, Fluo-4 fluorescence ratio; active compounds read high; fluorescence ratio F(max-min)/F0 at 10 µM; 4,000 tested, 0.4% active; AID 624114;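 active means calcium fluorescence ratio, averaged over duplicates, at least 3 SD of the buffer-well ratio, meaning a nonspecific response in receptor-free cells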;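 further: untransfected parental HEK293 lacking MrgX1 used as counterscreen for MrgX1 allosteric activators; fluorescence change taken during the second addition on a kinetic imager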
HEK293 Ca cntr2: activity in parental HEK293 cells lacking MrgX1 receptor. shares compounds with MrgX1 antagonist. Fluo-4 calcium fluorescence (FDSS); active compounds read high. fluorescence ratio F(max-min)/F0 at 10 µM. 4,000 tested, 8.7% active. AID 624115;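 active means calcium fluorescence ratio at least three times the spread of buffer wells, meaning a non-specific response in parental cells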
Numbers stand for hits; 0 = inactive; - = not tested or not shown.

SMILES	RGS4 inh	MrgX1 ag	RGS4 pot	MrgX1 PAM	MrgX1 antagonist	MrgX1 ag confirm	HEK293 Ca flux	HEK293 Ca counter	HEK293 Ca cntr2
N#CC1=C(N)Oc2cc(N)ccc2C1c1ccccc1Cl (configuration not stated)	0	29	0	0	0	0	0	0	0
COc1cc(/C=C2\C(=N)N3N=C(S(C)(=O)=O)SC3=NC2=O)cc(OC)c1OCCOc1ccc(C)cc1	0	0	0	0	0	-	-	-	-
Cc1ccc(NC(=O)CCl)cc1S(=O)(=O)N1CCCCCC1	0	29.3	0	0	0	169.2%	0	0	0
CC1Cc2ccccc2N1C(=O)c1cc2sccc2n1Cc1ccc(F)cc1 (configuration not stated)	0	0	0	0	0	-	-	-	-
Cc1ccc(C(=O)NCC(C)NC(=O)c2ccc(C)c(C)c2)cc1C (configuration not stated)	0	0	0	0	0	-	-	-	-
CC(C)Oc1ccc(C(=O)Nc2ccc(C(F)(F)F)n(C)c2=O)cc1	0	0	0	0	0	-	-	-	-
Cc1[nH][nH]c(=O)c1C(c1ccc(-c2cccc(Cl)c2)o1)c1c(C)[nH][nH]c1=O	0	29	0	0	0	198%	0	0	56
Cc1ccc(S(=O)(=O)Nc2ccc3c(c2)nc2n3CCN(Cc3ccccc3)C2)cc1	0	34	0	0	0	0	0	0	0
COC(=O)CC1=C(C(=O)OC)C(c2ccc3c(c2Cl)OCO3)C(C#N)=C(N)O1 (configuration not stated)	0	40.7	0	0	0	171.9%	0	0	0
Cc1nc(N)c(C#N)c(-c2ccc3c(c2)OCO3)c1C	0	0	0	0	0	-	-	-	-
COc1ccc(C)cc1N(CC(=O)N1CCCCCC1)S(=O)(=O)c1ccc(C)cc1	0	37	0	0	0	198%	0	0	0
COc1cc2ncnc(NCc3ccc(Cl)cc3)c2cc1OC	0	32.7	0	0	0	136.3%	0	0	0
COc1ccc(-c2csc(NC(=O)CCN3C(=O)C4CC=CCC4C3=O)n2)cc1OC (configuration not stated)	0	45	-7.3	0	0	0	0	0	0
CCC1c2ccc(C)n2CCN1C(=O)Nc1ccccc1C(=O)OC (configuration not stated)	0	29	0	0	0	0	0	0	0
COC(=O)c1cc(CSC(=N)N)ccc1OCCC(C)C	0	37	0	0	0	200%	0	0	0
c1ccc2c(c1)nc(Nc1ccc3c(c1)OCO3)c1nnnn12	0	30	0	0	0	207%	0	0	0
CCN1C(=O)N[C@@H](c2ccccc2)[C@@H](C(=O)OC)[C@H]1C	0	0	0	0	0	-	-	-	-
COc1cc(C#N)ccc1OCC(=O)N1CCc2ccccc2C1	0	50	0	0	0	0	0	0	0
COc1ccc(-n2c(SCCC#N)nnc2-c2cc(Cl)ccc2OC)cc1Cl	0	0	0	0	0	-	-	-	-
O/C(=C\c1ccc2ccccc2n1)c1ccncc1	0	64	0	0	0	355%	0	0	127
O=C(Cc1ccc(Cl)cc1)NNC(=S)NC(=O)c1cccs1	0	122	0	0	0	316%	0	0	68
O=C1C(c2ccccc2)=[N+]([O-])c2ccccc21	0	0	0	0	0	-	-	-	-
Cc1cc2c(c(=O)o1)C(CCC1CCCCC1)C(C#N)=C(N)O2 (configuration not stated)	0	28	0	0	0	0	0	0	0
CC(C)N1CCc2c(sc(NC(=O)c3ccc(C(=O)c4ccccc4)cc3)c2C(N)=O)C1	0	36	0	0	0	0	0	0	0
CCCn1c(SCC(=O)N2CCOCC2)nnc1-c1ccncc1	0	0	0	0	0	-	-	-	-
SMILES	RGS4 inh	MrgX1 ag	RGS4 pot	MrgX1 PAM	MrgX1 antagonist	MrgX1 ag confirm	HEK293 Ca flux	HEK293 Ca counter	HEK293 Ca cntr2
COc1cc(C(C)=O)ccc1OCc1cc(C(=O)N2CCSCC2)no1	0	0	0	0	0	-	-	-	-
CCC1c2ccc(C)n2CCN1C(=O)Nc1cc(Cl)ccc1OC (configuration not stated)	0	33	0	0	0	0	0	0	0
CS(=O)(=O)c1ccc(CNC(=O)C2(C(F)(F)F)C/C(=C\Cc3ccccc3)CCCO2)cc1 (configuration not stated)	0	0	0	0	0	-	-	-	-
Cc1cc(=O)oc2cc3oc(=O)cc(C)c3cc12	0	0	0	0	0	-	-	-	-
CCC(C)(C)NC(=O)C(c1ccc(C)cc1)N(CCN1CCOCC1)C(=O)CNC(=O)c1cccs1 (configuration not stated)	0	0	0	0	0	-	-	-	-
O=C(NNC(=S)NC(=O)C12CC3CC(CC(C3)C1)C2)c1ccncc1	0	117	0	0	0	600%	0	0	121
CCN(CC#CCC1(O)c2ccccc2-c2ccccc21)CCO	0	0	0	0	0	-	-	-	-
O=c1c2ccccc2sn1-c1ccccc1	0	41	0	0	0	229.0%	0	0	49.1
C=Cn1ccnc1CC(O)c1ccc(OC)cc1 (configuration not stated)	0	0	0	0	0	-	-	-	-
O=C(Oc1cccc2cccnc12)c1ccco1	0	0	0	0	0	-	-	-	-
COc1ccc(C2C(C#N)=C(N)OC(C(C)(C)C)=C2C#N)cc1OC (configuration not stated)	0	0	0	0	0	-	-	-	-
Cc1ccc(Nc2nnc(-c3ccncc3)s2)c(Br)c1	0	49	0	0	0	0	0	0	0
CCOC(=O)c1ccc(N2C(=O)C3CC=CCC3C2=O)cc1 (configuration not stated)	0	0	0	0	0	-	-	-	-
COc1ccccc1NS(=O)(=O)c1cc(C(=O)NCCC(C)C)ccc1F	0	35	0	0	0	313%	0	0	101
Cc1ccccc1C(=O)NNC(=S)NC(=O)c1ccccc1	0	159	0	0	0	756%	0	0	146
CSCCC(NS(=O)(=O)c1ccccc1F)C(=O)NCc1cccnc1 (configuration not stated)	0	0	0	0	0	-	-	-	-
CC(CCc1ccc(O)cc1)N1CCC(Oc2ccc(C(=O)N3CCCC3)cc2)CC1 (configuration not stated)	0	0	0	0	0	-	-	-	-
S=c1[nH]ncn1/N=C/c1ccccn1	0	0	0	0	0	-	-	-	-
Cc1onc(-c2ccccc2)c1CNC(=O)Nc1ccccc1	0	0	0	0	0	-	-	-	-
CCN1CCc2c(sc(NC(=O)c3ccc4ccccc4c3)c2C(N)=O)C1	0	44	0	0	0	0	0	0	0

Bioassay records (PubChem)
